From PubChem BioAssay
SIAE inh – human SIAE inhibition, primary screen; Q9HAT2; SIAE FP-Rh probe binding, fluorescence polarization; inhibition, % at 9.66 µM; actives 0.69% (n = 370,000);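 active = inhibition above a cutoff: mean of compounds within the control limits plus 3 SD of those, cut at about 17% in these data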;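 note: 0% = plate median of compound wells and 100% = probe without SIAE protein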
GASC-1 inh – blocks human GASC-1 demethylase activity; Q9H3R0; GST-JMJD2C(1-420) H3K9me3 demethylation, DELFIA europium; inhibition, % at 2.35 µM; actives 0.069% (n = 330,000); AID 2099;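 active = more than half of a compound's replicate wells show inhibition beyond 50%, single wells judged on their own value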;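 note: signal counts dimethyl H3K9 product captured on neutravidin plate; 0% = median of DMSO wells and 100% = 0.3 times that DMSO median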
PRMT1 FP inh – inhibitors of human PRMT1; Q99873; recombinant PRMT1, activity-based probe fluorescence polarization; inhibition, % at 2.79 µM; actives 1.3% (n = 370,000); AID 652257;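 active = inhibition above about 21% made by adding two undisclosed values, limit read from the data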
ABHD4 inh – ABHD4 (mouse) inhibition, primary FP screen; Q8VD66; purified mABHD4, FP-Rh probe fluorescence polarization; inhibition, % at 8.92 µM; actives 0.54% (n = 370,000);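 active = inhibition exceeding the mean over every tested compound plus 3 SD, cut at about 30% in these data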;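 note: 0% = plate median of compound wells and 100% = S159A mutant with DMSO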
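Test system: mouse ABHD4 enzyme, wild type. Reagent: FP-Rh fluorescent activity-based probe, added after compound pre-incubation. Timing: pre-incubation 45 min, probe exposure 60 min, at 25 °C. Technique: FP readout, ex 525 nm / em 598 nm. Benchmarks: high control S159A mutant with DMSO, low control median of compound wells.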
HTRA1 inh – inhibitors of human serine peptidase HTRA1. Q92743. actives 0.5% (n = 340,000). inhibition, % at 5.96 µM. recombinant HTRA1, FP-rhodamine activity-based probe, fluorescence polarization. AID 504803; in the data active = inhibition above about 36%;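 note: 0% = enzyme with DMSO and 100% = wells lacking enzyme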
Target sequence (Q92743 whole entry, looked up): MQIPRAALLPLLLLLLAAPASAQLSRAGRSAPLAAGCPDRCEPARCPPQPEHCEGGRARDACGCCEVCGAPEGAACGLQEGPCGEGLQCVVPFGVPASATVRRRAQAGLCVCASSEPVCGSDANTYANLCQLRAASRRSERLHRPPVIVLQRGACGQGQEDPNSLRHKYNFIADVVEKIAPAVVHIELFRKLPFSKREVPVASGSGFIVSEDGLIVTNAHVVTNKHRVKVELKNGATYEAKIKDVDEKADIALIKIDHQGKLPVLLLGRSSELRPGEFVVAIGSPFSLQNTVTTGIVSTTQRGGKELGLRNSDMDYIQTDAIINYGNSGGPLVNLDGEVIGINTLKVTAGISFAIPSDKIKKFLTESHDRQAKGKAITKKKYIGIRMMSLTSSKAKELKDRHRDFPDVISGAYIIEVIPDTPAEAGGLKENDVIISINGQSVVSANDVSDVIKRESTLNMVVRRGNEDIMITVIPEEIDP
mABHD4 conf – ABHD4 (mouse) inhibition, FP confirmation; purified mABHD4, FP-Rh probe fluorescence polarization; shares compounds with ABHD4 inh; actives 55% (n = 1,800); AID 720658; inhibition, % at 8.92 µM;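 active = mean inhibition across replicates above the hit cutoff set in the primary screen, cut at about 30% in these data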;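 note: 0% = wild-type ABHD4 with DMSO and 100% = catalytically dead S159A mutant with DMSO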
The depositor's hits bear a star. Rows were chosen to be rich in hits. Some 2.4% of all compounds tested hit in one or more screens of this group.

`COc1ccc(S[C@]2(C(=O)N(C)C)CC(=O)N(C(=O)/C=C/c3ccccc3)[C@@H]2c2ccc(OC)cc2)cc1` gave SIAE inh -4, PRMT1 FP inh 7 and ABHD4 inh 0.
`CCOC(=O)Cc1cc(=O)n2[nH]cc(-c3cccc(Br)c3)c2n1` gave SIAE inh -1, GASC-1 inh 6, PRMT1 FP inh -1, ABHD4 inh 32*, HTRA1 inh 5 and mABHD4 conf 22.
For OC(CNCCC1C=Nc2ccccc21)Cn1c2ccc(Cl)cc2c2cc(Cl)ccc21 (stereo unspecified) the results were SIAE inh 27*, GASC-1 inh -4, PRMT1 FP inh 1, ABHD4 inh 34*, HTRA1 inh -19 and mABHD4 conf 44*.
Cc1ccc(CN2C(=O)N/C(=C/c3ccc(-c4ccc(C(=O)O)cc4)o3)C2=O)cc1 was read as SIAE inh -2, GASC-1 inh -3, PRMT1 FP inh 13, ABHD4 inh 5 and HTRA1 inh -5.
For CCCCNc1c(-c2ccc(-c3cccc(Cl)c3)cc2)nc2ccccn12 the results were SIAE inh 8, GASC-1 inh -2, PRMT1 FP inh 1, ABHD4 inh 40*, HTRA1 inh -14 and mABHD4 conf 32*.
`Oc1ccc2[nH]cc(CCc3ccccc3)c2c1-c1ccccc1` gave SIAE inh 6, PRMT1 FP inh 10, ABHD4 inh 33* and mABHD4 conf 16.
Screening C[C@@H]1/C=C/CC(=O)N[C@H](c2cccc(Br)c2)[C@H](C)/C=C/CC(=O)N[C@@H]1c1cccc(Br)c1 returned SIAE inh -8, PRMT1 FP inh 0 and ABHD4 inh -20.
For Cc1ccc(Nc2cc(C)c3c(O)cccc3n2)cc1C the results were SIAE inh 18*, GASC-1 inh -3, PRMT1 FP inh 5, ABHD4 inh 44*, HTRA1 inh 14 and mABHD4 conf 51*.
Screening COc1ccc(NC(=O)C(c2cc3c(cc2[N+](=O)[O-])OCO3)N(C)C)cc1 (stereo unspecified) returned SIAE inh 7, GASC-1 inh 17, PRMT1 FP inh 0, ABHD4 inh 70*, HTRA1 inh 10 and mABHD4 conf -2.
Screening CC1(C)CC(=O)C=C(Nc2ccc(C(=O)O)c(O)c2)C1 returned SIAE inh 9, GASC-1 inh 1, PRMT1 FP inh 10, ABHD4 inh 32*, HTRA1 inh -2 and mABHD4 conf -2.
CCCCCCCCCCOC(=O)Cn1c(COc2ccc(Cl)cc2)[n+](C)c2ccccc21 was read as SIAE inh 1, GASC-1 inh 30, PRMT1 FP inh 5, ABHD4 inh 35*, HTRA1 inh 34 and mABHD4 conf 55*.
`O=C(C1CC1)N1CCc2cc(Br)c(S(=O)(=O)NCCCN3CCCCC3)cc21` gave SIAE inh 0, PRMT1 FP inh 1 and ABHD4 inh 1.
COc1cc(/C=C2\SC(=O)N(CC(=O)Nc3cccc(C)c3)C2=O)cc([N+](=O)[O-])c1O was read as SIAE inh -4, PRMT1 FP inh 9, ABHD4 inh 31* and mABHD4 conf 80*.
Screening Cc1ccc(N=CC2=C(O)CC(C)(C)CC2=O)nc1 returned SIAE inh 1, GASC-1 inh 0, PRMT1 FP inh -3, ABHD4 inh 2 and HTRA1 inh -2.
For O=C(O)c1ccc(Nc2ccc(F)c(F)c2)c([N+](=O)[O-])c1 the results were SIAE inh -3, GASC-1 inh 1, PRMT1 FP inh 0, ABHD4 inh 32*, HTRA1 inh 2 and mABHD4 conf 32*.
`CCN(Cc1ccccc1)C(=O)COC(=O)c1cc(S(=O)(=O)Nc2ccccc2OC)ccc1O` gave SIAE inh -7, GASC-1 inh -5, PRMT1 FP inh 1, ABHD4 inh 31*, HTRA1 inh 3 and mABHD4 conf 44*.
For NC(N)=N/N=C(\N=Nc1ccccc1)c1ccc(Cl)cc1 the results were SIAE inh 2, PRMT1 FP inh -8, ABHD4 inh 44*, HTRA1 inh 29 and mABHD4 conf 55*.
Screening CCN(CC)S(=O)(=O)c1ccc(SCC(=O)c2c(N)n(C3CC3)c(=O)[nH]c2=O)nc1 returned SIAE inh 3, PRMT1 FP inh 7, ABHD4 inh -4 and HTRA1 inh 6.
CC1(C)CC2(CC(c3ccc(F)cc3)c3ccc(O)cc3O2)NC(=S)N1 (stereo unspecified) was read as SIAE inh -4, GASC-1 inh 3, PRMT1 FP inh 17, ABHD4 inh 1 and HTRA1 inh -4.
Screening COC(=O)[C@]12C[C@H](CC(=O)NCCc3ccccc3OC)C(=O)N(Cc3ccco3)C1=C[C@H](COCc1ccccc1)O[C@@H]2C returned SIAE inh 8, PRMT1 FP inh 5 and ABHD4 inh -1.
For CC(C)CN1C(=O)N2Cc3ccccc3C2CS1(=O)=O (stereo unspecified) the results were SIAE inh -2, PRMT1 FP inh 0 and ABHD4 inh 5.
For Oc1c(Br)cc(Br)cc1/C=N/n1c(-c2ccccc2)n[nH]c1=S the results were SIAE inh 5, GASC-1 inh 9, PRMT1 FP inh 9, ABHD4 inh 17 and HTRA1 inh 5.
Screening CC1(C)Oc2cc3oc(=O)ccc3c3c2C2C1CCC(C)(O3)C2O (stereo unspecified) returned SIAE inh 2, PRMT1 FP inh 0 and ABHD4 inh -1.
For O=C(O)c1ccc(S(=O)(=O)c2ccc3c(c2)C(=O)N(c2ccc(O)cc2)C3=O)cc1 the results were SIAE inh 8, GASC-1 inh -11, PRMT1 FP inh 19, ABHD4 inh 92*, HTRA1 inh 14 and mABHD4 conf -18.
For COc1ccc2[nH]cc(C(C)c3ccccc3O)c2c1 (stereo unspecified) the results were SIAE inh 5, PRMT1 FP inh 3 and ABHD4 inh 4.
`CCOC(=O)CSc1nc(Nc2ccc3c(c2)OCO3)c2ccccc2n1` gave SIAE inh 9, GASC-1 inh -6, PRMT1 FP inh -3, ABHD4 inh 40*, HTRA1 inh -8 and mABHD4 conf 32*.
`COC(=O)[C@@H](Cc1c[nH]c2ccccc12)NCc1ccc(B(O)O)cc1` gave SIAE inh 6, PRMT1 FP inh -2, ABHD4 inh 72*, HTRA1 inh 9 and mABHD4 conf 64*.
